Data on twelve molecules can be found in ChEMBL document CHEMBL4190270, “Novel 4-arylaminoquinazoline derivatives with (E)-propen-1-yl moiety as potent EGFR inhibitors with enhanced antiproliferative activities against tumor cells” (Eur J Med Chem, 2017).

Active and inactive are the calls of the source. The calls are words filed in the database; no cut-off is given here. A value given as a limit tells only on which side of the number the result lay.

One series deals with NCI-H1975. Kind of series: Antiproliferative activity against human NCI-H1975 cells harboring EGFR L858R/T790M mutant after 72 hrs by MTT assay. The series is classed as functional, cell-based. Particulars: NCI-H1975, 72 h.
A further series concerns SW480. Kind of series: Antiproliferative activity against human SW480 cells harboring wild type EGFR after 72 hrs by MTT assay. Particulars: SW480, 72 h. The series is classed as functional, cell-based. For orientation: Formazan colour is commonly taken as a measure of viable cells.
The test system of a further series is A-431. Kind of series: Antiproliferative activity against human A431 cells harboring wild type EGFR after 72 hrs by MTT assay. Particulars: A-431, 72 h. The format is functional, cell-based. Put shortly:
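Cells grown in DMEM or 1640 with 10% FBS, penicillin/streptomycin and 2 mM L-glutamine, plated in 96 wells for 24 h at 37 °C under 5% CO2. Exposed to compound as an 8-point series, or to 0.5% DMSO, for 72 h. Then MTT (5 mg/ml) for 4 h, formazan dissolved in DMSO, absorbance read at 570 nm (630 nm reference). IC50 by nonlinear regression; mean ± SD of at least three independent experiments.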

For series [1], the system named is A549. Kind of series: Antiproliferative activity against human A549 cells harboring wild type EGFR/K-Ras mutant after 72 hrs by MTT assay. The series is classed as functional, cell-based. Particulars: A549, 72 h.
Series [2] addresses T1, Epidermal growth factor receptor (Homo sapiens, UniProt P00533). The format is cell-based, HEK293.
The subject of series [3] is Epidermal growth factor receptor (Homo sapiens), P00533 [L858R,T790M]. Kind of series: Inhibition of EGF-induced EGFR L858R/T790M double mutant phosphorylation at Y1068-residue in human NCI-H1975 cells preincubated for 2 hrs followed by EGF stimulation for 10 mins by Western blot analysis. The series is classed as cell-based. An outline of the steps: (§1)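 Cells grown in 6-well plates with 10% FBS to 90% confluence, then serum-starved 24 h. Exposed to a dose range of compound, or to 25 μM reference drug, for 2 h, then stimulated with 50 ng/mL EGF for 10 min at 37 °C. Lysed in RIPA with protease/phosphatase inhibitors. 20 µg protein run on 10% SDS-PAGE, transferred to PVDF, blocked with 5% milk, immunoblotted and detected by ECL.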

The test system is the same in series [4]. Kind of series: Inhibition of EGFR L858R/T790M double mutant in human NCI-H1975 cells assessed as reduction in EGF-induced Akt phosphorylation at Ser473 residue at 25 uM preincubated for 2 hrs followed by EGF stimulation for 10 mins by Western blot analysis. The format is cell-based. An outline of the steps:
as §1

In series [5] the target is T1, Epidermal growth factor receptor. Kind of series: Inhibition of EGFR in human A549 cells assessed as reduction in EGF-induced STAT3 phosphorylation at 1 to 25 uM preincubated for 2 hrs followed by EGF stimulation for 10 mins by Western blot analysis. The series is classed as cell-based. Put shortly:
as §1

Series [6] has the same target. Particulars: A549, at 25 µM.
The test system of series [7] is Epidermal growth factor receptor (Homo sapiens), P00533 [L858R,T790M]. Kind of series: Inhibition of EGF-induced EGFR L858R/T790M double mutant phosphorylation at Tyr-residue in human NCI-H1975 cells preincubated for 2 hrs followed by EGF stimulation for 10 mins by Western blot analysis. The format is cell-based. An outline of the steps: as §1
On the technique in general: In western blotting, separated proteins are transferred to a membrane and probed.

The target in series [8] is T1, Epidermal growth factor receptor. Kind of series: Inhibition of EGF-induced EGFR phosphorylation at Y1086-residue in human A549 cells at 5 uM preincubated for 2 hrs followed by EGF stimulation for 10 mins by Western blot analysis. The series is classed as cell-based. An outline of the steps: as §1
Series [9] has the same target. Kind of series: Inhibition of EGFR in human A549 cells assessed as reduction in EGF-induced ERK1/2 phosphorylation at T202/Y204 residues at 5 uM preincubated for 2 hrs followed by EGF stimulation for 10 mins by Western blot analysis. The series is classed as cell-based. Put shortly: as §1
The target is the same in series [10]. Particulars: A549, at 25 µM. This is another data set of the same source.
Series [11] relates to Epidermal growth factor receptor (Homo sapiens), P00533 [L858R,T790M]. Kind of series: Inhibition of EGFR L858R/T790M double mutant in human NCI-H1975 cells assessed as reduction in EGF-induced ERK1/2 phosphorylation at T202/Y204 residues at 25 uM preincubated for 2 hrs followed by EGF stimulation for 10 mins by Western blot analysis. The format is cell-based. An outline of the steps:
as §1

For series [12], the target named is T1, Epidermal growth factor receptor. Kind of series: Inhibition of EGF-induced EGFR phosphorylation at Tyr-residue in human A549 cells at 5 uM preincubated for 2 hrs followed by EGF stimulation for 10 mins by Western blot analysis. The series is classed as cell-based. Put shortly: as §1
For series [13], the system named is A549. Kind of series: Effect on total EGFR protein expression in human A549 cells at 1 to 25 uM preincubated for 2 hrs followed by EGF stimulation for 10 mins by Western blot analysis. The series is classed as ADME, cell-based. Particulars: a549, 10 min. An outline of the steps:
as §1

The subject of series [14] is A549. Kind of series: Effect on total AKT protein expression in human A549 cells at 1 to 25 uM preincubated for 2 hrs followed by EGF stimulation for 10 mins by Western blot analysis. The format is ADME, cell-based. Particulars: a549, 10 min. Put shortly:
as §1

Series [15] relates to Epidermal growth factor receptor (Homo sapiens), P00533 [L858R,T790M]. Particulars: NCI-H1975, at 25 µM.
Series [16] shares this test system. Kind of series: Inhibition of EGF-induced EGFR L858R/T790M double mutant phosphorylation at Y992-residue in human NCI-H1975 cells preincubated for 2 hrs followed by EGF stimulation for 10 mins by Western blot analysis. The series is classed as cell-based. Put shortly: as §1
Series [17] addresses T1, Epidermal growth factor receptor. Particulars: A549, at 25 µM. The source holds these as a separate data set.
Series [18] has the same target. Particulars: A549, at 25 µM. This is another data set of the same source.
Series [19] shares this target. Kind of series: Inhibition of EGF-induced EGFR phosphorylation at Y992-residue in human A549 cells at 5 uM preincubated for 2 hrs followed by EGF stimulation for 10 mins by Western blot analysis. The format is cell-based. An outline of the steps:
as §1

For series [20], the system named is A549. Kind of series: Effect on total ERK1/2 protein expression in human A549 cells at 1 to 25 uM preincubated for 2 hrs followed by EGF stimulation for 10 mins by Western blot analysis. Particulars: a549, 10 min. The format is ADME, cell-based. Put shortly:
as §1

Series [21] deals with T1, Epidermal growth factor receptor. Kind of series: Inhibition of EGFR in human A549 cells assessed as reduction in EGF-induced Akt phosphorylation at S473 residue at 5 uM preincubated for 2 hrs followed by EGF stimulation for 10 mins by Western blot analysis. The format is cell-based. An outline of the steps:
as §1

Series [22] has the same target. Particulars: A549, at 25 µM. The source holds these as a separate data set.

In general, IC50 refers to the point on the concentration scale where inhibition reaches its midpoint. Low readings indicate inhibition by little substance, high ones a need for much substance.

T1 sequence (P00533 whole entry): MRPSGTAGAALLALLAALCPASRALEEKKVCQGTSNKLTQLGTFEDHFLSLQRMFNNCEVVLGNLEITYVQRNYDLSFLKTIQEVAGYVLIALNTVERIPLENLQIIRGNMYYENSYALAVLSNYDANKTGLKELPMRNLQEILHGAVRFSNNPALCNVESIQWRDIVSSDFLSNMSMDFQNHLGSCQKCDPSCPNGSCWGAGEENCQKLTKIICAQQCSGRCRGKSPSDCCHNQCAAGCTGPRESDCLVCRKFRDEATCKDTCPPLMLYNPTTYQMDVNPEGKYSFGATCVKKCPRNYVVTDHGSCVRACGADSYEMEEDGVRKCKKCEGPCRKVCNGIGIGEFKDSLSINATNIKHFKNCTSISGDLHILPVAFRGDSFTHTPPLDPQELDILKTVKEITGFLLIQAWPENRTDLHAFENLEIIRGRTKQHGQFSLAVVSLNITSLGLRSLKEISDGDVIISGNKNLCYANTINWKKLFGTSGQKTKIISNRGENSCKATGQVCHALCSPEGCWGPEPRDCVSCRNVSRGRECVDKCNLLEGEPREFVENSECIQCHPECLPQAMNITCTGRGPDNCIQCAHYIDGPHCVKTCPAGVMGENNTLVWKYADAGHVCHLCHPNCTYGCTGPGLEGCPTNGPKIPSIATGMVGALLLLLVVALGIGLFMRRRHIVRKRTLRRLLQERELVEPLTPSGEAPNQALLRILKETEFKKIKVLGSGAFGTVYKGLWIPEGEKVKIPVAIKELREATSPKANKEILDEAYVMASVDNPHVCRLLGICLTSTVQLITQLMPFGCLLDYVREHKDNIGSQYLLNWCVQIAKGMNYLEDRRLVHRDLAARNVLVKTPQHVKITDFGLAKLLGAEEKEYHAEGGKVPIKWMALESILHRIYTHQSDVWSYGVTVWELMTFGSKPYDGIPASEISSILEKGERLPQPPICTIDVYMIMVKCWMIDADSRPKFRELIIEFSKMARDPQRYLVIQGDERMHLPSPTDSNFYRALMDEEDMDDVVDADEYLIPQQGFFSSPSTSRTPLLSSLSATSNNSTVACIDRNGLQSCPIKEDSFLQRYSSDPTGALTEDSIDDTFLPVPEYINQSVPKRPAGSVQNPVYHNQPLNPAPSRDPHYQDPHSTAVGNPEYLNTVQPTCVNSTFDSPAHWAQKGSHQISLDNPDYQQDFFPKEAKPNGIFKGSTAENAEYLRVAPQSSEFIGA
Chain of Epidermal growth factor receptor (Homo sapiens), P00533 [L858R,T790M] (P00533 whole entry T790M/L858R, looked up): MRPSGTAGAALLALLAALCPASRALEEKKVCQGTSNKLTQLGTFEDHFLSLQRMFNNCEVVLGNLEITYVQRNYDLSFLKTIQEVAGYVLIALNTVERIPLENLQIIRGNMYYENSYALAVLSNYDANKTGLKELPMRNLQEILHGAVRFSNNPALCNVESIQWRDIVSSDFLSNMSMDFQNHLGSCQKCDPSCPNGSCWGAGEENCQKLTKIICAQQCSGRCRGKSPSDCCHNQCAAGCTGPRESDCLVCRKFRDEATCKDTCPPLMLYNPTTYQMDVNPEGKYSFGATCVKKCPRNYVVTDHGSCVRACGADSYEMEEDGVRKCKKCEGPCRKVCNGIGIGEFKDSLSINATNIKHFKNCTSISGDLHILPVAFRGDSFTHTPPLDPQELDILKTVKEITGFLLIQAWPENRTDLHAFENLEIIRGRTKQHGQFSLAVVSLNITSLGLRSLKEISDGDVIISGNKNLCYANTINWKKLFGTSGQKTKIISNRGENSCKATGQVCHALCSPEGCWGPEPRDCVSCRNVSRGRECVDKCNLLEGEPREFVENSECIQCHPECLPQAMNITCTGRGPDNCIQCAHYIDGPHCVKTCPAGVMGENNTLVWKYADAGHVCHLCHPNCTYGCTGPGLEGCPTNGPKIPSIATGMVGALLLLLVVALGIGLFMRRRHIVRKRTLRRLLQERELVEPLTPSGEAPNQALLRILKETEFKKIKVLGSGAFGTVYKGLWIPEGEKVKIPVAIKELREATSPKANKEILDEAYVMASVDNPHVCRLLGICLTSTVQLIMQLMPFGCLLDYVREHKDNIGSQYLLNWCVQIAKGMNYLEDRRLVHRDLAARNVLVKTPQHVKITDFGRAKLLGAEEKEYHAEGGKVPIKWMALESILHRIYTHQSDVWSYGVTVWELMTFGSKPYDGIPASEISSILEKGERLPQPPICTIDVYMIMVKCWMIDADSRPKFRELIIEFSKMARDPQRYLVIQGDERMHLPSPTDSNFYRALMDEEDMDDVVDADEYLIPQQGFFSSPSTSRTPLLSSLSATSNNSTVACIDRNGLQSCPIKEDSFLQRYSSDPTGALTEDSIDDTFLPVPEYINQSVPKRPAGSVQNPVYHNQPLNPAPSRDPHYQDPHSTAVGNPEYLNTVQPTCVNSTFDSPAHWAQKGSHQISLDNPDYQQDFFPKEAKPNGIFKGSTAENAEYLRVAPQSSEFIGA

Consider `CS(=O)(=O)CCNCc1ccc(-c2ccc3ncnc(Nc4ccc(OCc5cccc(F)c5)c(Cl)c4)c3c2)o1` [LAPATINIB], for which half-maximal inhibition with NCI-H1975 (IC50) required 9.08 µM.
As for `C/C=C/c1ccc(Nc2ncnc3ccc(OCCCN4CCOCC4)cc23)cc1`, the IC50 in the series with SW480 is 10.4 µM; in the series on NCI-H1975, 23.9 µM; in the series with A-431, 12 µM; in the series with A549 [1], 17.4 µM.
Turning to `C/C=C/c1ccc(Nc2ncnc3ccc(OCCN4CCOCC4)cc23)cc1`, the IC50 in the series with SW480 was 62.6 µM; in the series with NCI-H1975, over 100 µM; with A-431, 57.7 µM; in the series on A549 [1], 85.3 µM.
The matching figures for `C/C=C/c1ccc(Nc2ncnc3cc(OCCCN4CCOCC4)c(OC)cc23)cc1`: 11.6 µM, 10.8 µM, 6.34 µM and 10.3 µM.
The matching figures for `C/C=C/c1ccc(Nc2ncnc3cc(OC)c(OCCN4CCOCC4)cc23)cc1`: 28.2 µM, over 100 µM, 47.1 µM and 26.5 µM.
On to `C/C=C/c1ccc(Nc2ncnc3cc(OC)c(OCCCN4CCOCC4)cc23)cc1`, for which the half-inhibitory concentration (IC50) in the series with SW480 was determined as 14.7 µM; in the series on NCI-H1975 it was 38.9 µM; in the series on A-431, 13.9 µM; in the series on A549 [1], 10.3 µM.
The matching figures for `C/C=C/c1ccc(Nc2ncnc3cc(OCc4ccccc4)c(OCc4ccccc4)cc23)cc1`: 37 µM, 44.1 µM, 28.1 µM and 36.5 µM.
In series [2], `C/C=C/c1ccc(Nc2ncnc3cc(OCCCN4CCOCC4)c(OCCCN4CCOCC4)cc23)cc1` came in with a 50% inhibitory concentration (IC50) of 0.0207 µM. Further, the inhibition result in [3], in series [7] and in series [16] was “Dose-dependent effect” each time. In addition, the inhibition result in series [4], in [6], in series [8], in series [9], in series [10] and in series [11] was “Active” throughout. The inhibition entry in [12], in [15], in series [17], in [18], in series [19] and in [21] was “Active” each time. Also, in series [22], the inhibition entry was “Active”. For the same molecule, in series [5], the inhibition entry was “inactive”. Moreover, the Activity result with A549 [13], with A549 [14] and in the series on A549 [20] was “Non-Toxic” throughout.
For `C/C=C/c1ccc(Nc2ncnc3cc4c(cc23)OCCO4)cc1`, the half-maximal inhibitory concentration (IC50) in the series with SW480 is 34 µM; in the series with NCI-H1975 it was over 100 µM; in the series with A-431 it was over 100 µM; with A549 [1], 38.2 µM.
Consider `C/C=C/c1ccc(Nc2ncnc3cc(OCCOC)c(OCCOC)cc23)cc1`, for which the IC50 with SW480 was 43.6 µM; with NCI-H1975, 27.7 µM; with A-431, 23.9 µM; in the series with A549 [1], 24.7 µM.
The matching figures for `C/C=C/c1ccc(Nc2ncnc3ccc(-c4ccc(CNCCS(C)(=O)=O)o4)cc23)cc1`: 56.3 µM, over 100 µM, 37.6 µM and 84.5 µM.
For `C/C=C/c1ccc(Nc2ncnc3cc(OCCN4CCOCC4)c(OC)cc23)cc1`, the 50% inhibitory concentration (IC50) was 27.6 µM in the series with SW480, over 100 µM with NCI-H1975, 22.4 µM in the series on A-431 and 37.5 µM in the series on A549 [1].
